Calls of active or inactive are those of the source. No cut-off for these calls is given here.
Columns and labels:
[1] = Terminal half life in Wistar Han rat at 5 mg/kg, po administered via gavage by LC-MS/MS analysis; format: ADME, organism-based; settings: in vivo, read-out: beta t1/2 (converted)
Plasma = experiment: Drug uptake in rat plasma at 5 to 250 mg/kg/day, po up to 15 days by microscopic method; format: ADME, organism-based; settings: in vivo, 360 h
How it was run: (§1)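 Exploratory rat toxicity study, oral dosing at 5, 50 and 250 mg/kg/day for up to 15 days, with microscopic examination of heart and vasculature and measurement of plasma and brain exposure.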

[2] = Drug metabolism in dog hepatocytes assessed as 1-(7-methyl-5-(1-methyl-5-(5-(trifluoromethyl)pyridin-2-yl)-1H-pyrazol-4-yl)imidazo[1,5-f][1,2,4]triazin-4-yl)azetidin-3-ol formation at 1 to 50 uM after 1 hr by LC-MS/MS analysis; format: ADME, cell-based, Canis lupus familiaris, Hepatocyte
How it was run: (§2)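 Rat, dog or human liver microsomes or hepatocytes (P450 0.35–0.5 µM final) incubated with compound at 1, 10 or 50 µM in 100 mM phosphate buffer with 1 mM NADP regenerating system, 37°C for 1 h; quenched with 4 volumes acetonitrile, centrifuged, supernatant evaporated, reconstituted in 5% aqueous acetonitrile and analysed by reversed-phase LC.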

Canis familiaris [3] = experiment: Toxicity in dog up to 30 mg/kg, po administered as single dose by microscopic method; format: organism-based, Canis lupus familiaris; settings: in vivo
Liver [4] = experiment: Drug metabolism in dog liver microsomes assessed as 3-(7-methyl-5-(1-methyl-5-(5-(trifluoromethyl)pyridin-2-yl)-1H-pyrazol-4-yl)imidazo[1,5-f][1,2,4]triazin-4-ylamino)propanoic acid formation at 1 to 50 uM after 1 hr by LC-MS/MS analysis; format: ADME, Canis lupus familiaris, microsome; how it was run: as §2
[5] = Tmax in beagle dog at 5 mg/kg, po administered via gavage by LC-MS/MS analysis; format: ADME, organism-based, Canis lupus familiaris; settings: in vivo
[6] = Drug metabolism in human hepatocytes assessed as 1-(7-methyl-5-(1-methyl-5-(5-(trifluoromethyl)pyridin-2-yl)-1H-pyrazol-4-yl)imidazo[1,5-f][1,2,4]triazin-4-yl)azetidin-3-ol formation at 1 to 50 uM after 1 hr by LC-MS/MS analysis; format: ADME, cell-based, Hepatocyte; how it was run: as §2
Rattus norvegicus [7] = species: Rattus norvegicus; experiment: Toxicity in rat assessed as effect on skeletal muscle up to 1 month by microscopic method; settings: in vivo
[8] = Cmax in Wistar Han rat at 5 mg/kg, po administered via gavage by LC-MS/MS analysis; format: ADME, organism-based; set-up: dose 5 mg/kg, route oral; settings: in vivo
Brain = experiment: Drug uptake in rat brain at 5 to 250 mg/kg/day, po up to 15 days by microscopic method; format: ADME, organism-based; settings: in vivo, 360 h; how it was run: as §1
Cytochrome P450 3A [9] = target: T1, Cytochrome P450 3A (Homo sapiens, UniProt P08684+P20815+Q9HB55+P24462); experiment: Inhibition of recombinant human CYP3A; format: ADME; settings: recombinant enzyme
[10] = AUC (0 to infinity) in Wistar Han rat at 5 mg/kg, po administered via gavage by LC-MS/MS analysis; format: ADME, organism-based; set-up: dose 5 mg/kg, route oral, time infinity; settings: in vivo
Mus musculus [11] = species: Mus musculus; experiment: Increase in cGMP level in CD-1 mouse brain cortex by immunoassay; format: functional
How it was run: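 CD-1 mice dosed SC (solution in 20% SBE-β-CD with 2 molar equivalents 1N HCl, 1 mL/kg); euthanized by focused microwave irradiation of brain; cortex, striatum, hippocampus homogenized in 0.5 N HCl, centrifuged; cyclic nucleotides in supernatant by enzyme immunoassay. Unbound brain exposure from satellite animals; dose-response and time-course data combined with linear model; one-way ANOVA with Fisher's PLSD.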

Mus musculus [12] = species: Mus musculus; experiment: Increase in cGMP level in CD-1 mouse brain striatum assessed as unbound brain concentration required to show the effect by immunoassay; format: functional
How it was run: (§3)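 CD-1 mice given compound; brains fixed by focused microwave irradiation, and cortex, striatum and hippocampus dissected and homogenized in 0.5 N HCl, then centrifuged. cGMP in the supernatant measured by enzyme immunoassay. Unbound brain concentration taken from satellite animals. Dose-response and time-course data combined, and a linear Cbu–cGMP model fitted. The Cbu E50 is the projected Cbu giving a 50% rise in cGMP. Statistics by one-way ANOVA with Fisher's PLSD, p<0.05.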

[13] = Cmax in Wistar Han rat at 1 mg/kg, iv by LC-MS/MS analysis; format: ADME, organism-based; set-up: dose 1 mg/kg, route intravenous; settings: in vivo
How it was run: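 Male Wistar-Han rats given single 1 mg/kg IV; beagle dogs 0.3 mg/kg IV; solution in 20% (w/v) sulfobutyl ether β-cyclodextrin with hydrochloric acid, 1 mL/kg (rat) or 0.4 mL/kg (dog). Blood via carotid artery cannula between 2 min and 24 h into EDTA tubes; plasma analysed by LC-MS/MS with positive electrospray.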

[14] = 1-octanol/phosphate buffer solution partition coefficient, log D of the compound at pH 7.4 after 1 hr by LC-MS/MS method; format: physicochemical
Cytochrome P450 2D6 = Cytochrome P450 2D6 (Homo sapiens, UniProt P10635); experiment: Inhibition of recombinant human CYP2D6; format: ADME; settings: recombinant enzyme
Cytochrome P450 2D6, sequence (P10635 whole entry): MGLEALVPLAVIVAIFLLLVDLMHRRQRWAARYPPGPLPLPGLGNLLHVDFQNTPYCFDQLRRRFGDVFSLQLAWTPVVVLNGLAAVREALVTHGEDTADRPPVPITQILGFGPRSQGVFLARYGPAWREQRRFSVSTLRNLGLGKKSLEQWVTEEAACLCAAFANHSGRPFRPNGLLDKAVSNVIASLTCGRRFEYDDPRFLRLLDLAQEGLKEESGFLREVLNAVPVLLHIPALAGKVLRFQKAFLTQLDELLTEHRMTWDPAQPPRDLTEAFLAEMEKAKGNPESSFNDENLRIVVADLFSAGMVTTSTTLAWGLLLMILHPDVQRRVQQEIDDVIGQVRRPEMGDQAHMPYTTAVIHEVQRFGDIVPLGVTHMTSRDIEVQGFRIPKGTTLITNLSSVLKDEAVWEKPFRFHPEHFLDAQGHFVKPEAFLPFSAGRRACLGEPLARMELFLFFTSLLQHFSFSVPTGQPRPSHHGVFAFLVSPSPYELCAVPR

[15] = Cmax in beagle dog at 5 mg/kg, po administered via gavage by LC-MS/MS analysis; format: ADME, organism-based, Canis lupus familiaris; set-up: dose 5 mg/kg, route oral; settings: in vivo
Cytochrome P450 2C19 = Cytochrome P450 2C19 (Homo sapiens, UniProt P33261); experiment: Time-dependant inhibition of recombinant human CYP2C19; format: ADME; settings: recombinant enzyme
Cytochrome P450 2C19, sequence (P33261 whole entry): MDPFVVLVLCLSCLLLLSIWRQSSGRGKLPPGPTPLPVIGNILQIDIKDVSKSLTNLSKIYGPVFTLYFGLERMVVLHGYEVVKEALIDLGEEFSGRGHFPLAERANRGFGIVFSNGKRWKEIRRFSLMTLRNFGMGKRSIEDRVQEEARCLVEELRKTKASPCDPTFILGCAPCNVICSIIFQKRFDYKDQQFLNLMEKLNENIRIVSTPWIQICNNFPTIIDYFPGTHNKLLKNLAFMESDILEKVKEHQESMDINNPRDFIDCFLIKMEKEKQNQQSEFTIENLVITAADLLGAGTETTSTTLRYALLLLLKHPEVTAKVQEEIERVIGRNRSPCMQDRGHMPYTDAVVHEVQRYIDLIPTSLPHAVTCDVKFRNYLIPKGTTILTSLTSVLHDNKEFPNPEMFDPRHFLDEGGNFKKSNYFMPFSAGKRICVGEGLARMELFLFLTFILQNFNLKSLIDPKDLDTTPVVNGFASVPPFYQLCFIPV

Rattus norvegicus [16] = experiment: Reversal of ketamine-induced working memory deficit in Long Evans rat at 1 mg/kg, sc by radial arm maze assay; format: functional, organism-based
How it was run: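 Rats trained in a radial arm maze working-memory task, with deficit induced by ketamine. Compound dosed sc; errors compared with vehicle + ketamine. N = 20–23 per group, Hochberg test. Cbu at the tested doses estimated from satellite pharmacokinetic animals.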

Cytochrome P450 3A [17] = target: T1, Cytochrome P450 3A; experiment: Time-dependant inhibition of recombinant human CYP3A; format: ADME; settings: recombinant enzyme
Canis familiaris [18] = experiment: Cardiotoxicity in dog up to 15 mg/kg/day, po for 14 days by microscopic method; format: toxicity, organism-based, Canis lupus familiaris; settings: in vivo, 336 h
Liver [19] = experiment: Drug metabolism in rat liver microsomes assessed as 1-(7-methyl-5-(1-methyl-5-(5-(trifluoromethyl)pyridin-2-yl)-1H-pyrazol-4-yl)imidazo[1,5-f][1,2,4]triazin-4-yl)azetidin-3-ol formation at 1 to 50 uM after 1 hr by LC-MS/MS analysis; format: ADME, microsome; how it was run: as §2
Rattus norvegicus [20] = experiment: Reversal of MK-801-induced disruption of low frequency cortical delta oscillation in Sprague-Dawley rat brain at 0.03 mg/kg, iv measured up to 55 mins by electrophysiology method; format: functional, organism-based
Liver [21] = experiment: Drug metabolism in rat liver microsomes assessed as 3-(7-methyl-5-(1-methyl-5-(5-(trifluoromethyl)pyridin-2-yl)-1H-pyrazol-4-yl)imidazo[1,5-f][1,2,4]triazin-4-ylamino)propanoic acid formation at 1 to 50 uM after 1 hr by LC-MS/MS analysis; format: ADME, microsome; how it was run: as §2
Rattus norvegicus [22] = species: Rattus norvegicus
[23] = Drug metabolism in rat hepatocytes assessed as 3-(7-methyl-5-(1-methyl-5-(5-(trifluoromethyl)pyridin-2-yl)-1H-pyrazol-4-yl)imidazo[1,5-f][1,2,4]triazin-4-ylamino)propanoic acid formation at 1 to 50 uM after 1 hr by LC-MS/MS analysis; format: ADME, cell-based, Hepatocyte; how it was run: as §2
Mus musculus [24] = species: Mus musculus; experiment: Increase in cGMP level in CD-1 mouse brain hippocampus by immunoassay; format: functional; how it was run: as §3

In the case of `Cc1nc(-c2cnn(C)c2-c2ccc(C(F)(F)F)cn2)c2c(N3CCC3)ncnn12` [PF-05180999], the half-life [1] was 84 min, the Drug uptake (Plasma) was “Active” and the Drug metabolism [2] was “Metabolite_Detected”. The Activity (Canis familiaris [3]) was “Non-Toxic”, the Drug metabolism (Liver [4]) was “Metabolite_Detected” and the Tmax [5] was 15 min. The Drug metabolism [6] was “Metabolite_Detected”, the Activity (Rattus norvegicus [7]) was “Toxic” and the Cmax [8] was 363 ng/mL. For the same compound, the Drug uptake (Brain) was “Active”, the “inhibition (INH)” value (Cytochrome P450 3A [9]) was “Not Active” and the AUC(0-inf) [10] was 312 ng·h/mL. For the same compound, the Activity (Mus musculus [11]) was “Dose-dependent effect”, the fEC50 (Mus musculus [12]) was 98 nM and the Cmax [13] was 1020 ng/mL. For the same compound, the logD at 1 h [14] was 2.3, the “inhibition (INH)” value (Cytochrome P450 2D6) was “Not Active” and the Cmax [15] was 1770 ng/mL. The TDI (Cytochrome P450 2C19) was “Not Active”, the Activity (Rattus norvegicus [16]) was “inactive” and the TDI (Cytochrome P450 3A [17]) was “Not Active”. For the same compound, the Activity (Canis familiaris [18]) was “Non-Toxic”, the Drug metabolism (Liver [19]) was “Metabolite_Detected” and the Activity (Rattus norvegicus [20]) was “inactive”. For the same compound, the Drug metabolism (Liver [21]) was “Metabolite_Detected”, the fIC50 (Rattus norvegicus [22]) was 9 nM and the Drug metabolism [23] was “Metabolite_Detected”. The Activity (Mus musculus [24]) was “Dose-dependent effect”.

— ChEMBL document CHEMBL4024790 (J Med Chem, 2018)
